Results reported in ChEMBL document CHEMBL3271979, “Inhibition of solid tumors by nitrosoureas. 1. Lewis lung carcinoma” (1977).
Active and inactive are the calls of the source. The calls are words filed in the database; no cut-off is given here.

Assays:
Mus musculus [1] = test: Antitumor activity against mouse advanced Lewis lung carcinoma allografted in BDF1 mouse assessed as disease cure at 316 mg/kg, ip administered as single dose on 7th day post-tumor implantation measured for 80 days post-drug treatment; assay type: functional, organism-based; set-up: dose 316 mg/kg
Method in brief: (§1)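 BDF1 mice (C57Blk/6 × DBA/2) implanted sc by trocar with Lewis lung tumor fragments of about 40 mg, taken only from bacteriologically sterile donor tumors. Mice bearing tumors of about 400 mg (day 6-7) were selected. Each received a single ip dose on day 7, at or below the LD10 in normal mice. Groups were of 10 mice. Tumor weight was taken from calipers as w = ab²/2, measured at least twice weekly. Matched non-tumor mice served as toxicity controls.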

[2] = Ratio of ED50 for antitumor activity against mouse L1210 cells allografted in ip dosed mouse to LD10 for mouse
[3] = Antitumor activity against mouse advanced Lewis lung carcinoma allografted in BDF1 mouse assessed as increase in host life span at 316 mg/kg, ip administered as single dose on 7th day post-tumor implantation; assay type: functional; details: route intraperitoneal
Method in brief: (§2)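 BDF1 mice (C57Blk/6 × DBA/2) implanted sc by trocar with about 40 mg Lewis lung tumor fragments from bacteriologically sterile donors. Advanced-disease groups held tumors of about 400 mg by day 6-7, sized by caliper (w = ab²/2). Single ip injection on day 7, in water or saline vehicle, at or below the LD10 in normal mice. Tumors measured at least twice weekly.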

[4] = Antitumor activity against mouse early Lewis lung carcinoma allografted in BDF1 mouse assessed as time delay in tumor growth at 315 mg/kg, ip administered as single dose on 1 or 2 days post-tumor implantation; assay type: functional; details: route intraperitoneal
Method in brief: (§3)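 BDF1 mice (C57Blk/6 × DBA/2) implanted sc by trocar with ~40 mg Lewis lung tumor fragments from bacteriologically sterile donors. A single ip dose was given on day 1 or 2, as a solution or suspension in water or saline with suspending agent, at ≤0.5 ml. Tumors were measured by caliper at least twice weekly, with weight = ab²/2. Delay was taken as the days for the tumor to reach 1 g.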

[5] = Antitumor activity against mouse early Lewis lung carcinoma allografted in BDF1 mouse assessed as increase in host life span at 315 mg/kg, ip administered as single dose on 1 or 2 days post-tumor implantation; assay type: functional; details: route intraperitoneal
Method in brief: (§4)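 BDF1 mice (C57Blk/6 × DBA/2) implanted sc by trocar with ~40 mg Lewis lung tumor fragments from bacteriologically sterile donor tumors. Single ip dose on day 1 or 2, as a solution or suspension in water (CMC or gum acacia) or saline (HPC or Tween 80). Read-out is […]. Same-dose toxicity controls were run in nontumor-bearing mice.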

[6] = Antitumor activity against mouse early Lewis lung carcinoma allografted in BDF1 mouse assessed as time delay in tumor growth at 210 mg/kg, ip administered as single dose on 1 or 2 days post-tumor implantation; assay type: functional; details: route intraperitoneal; method in brief: as §3
Mus musculus [7] = test: Antitumor activity against mouse advanced Lewis lung carcinoma allografted in ip dosed BDF1 mouse assessed as disease cure administered as single dose on day 6 or 7 post-tumor implantation; assay type: functional, organism-based; method in brief: as §1
[8] = Antitumor activity against mouse early Lewis lung carcinoma allografted in ip dosed BDF1 mouse assessed as disease cure administered as single dose on 1 or 2 days post-tumor implantation measured for 80 days post-drug treatment; assay type: functional
Method in brief: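 BDF1 mice implanted sc by trocar with ~40 mg Lewis lung fragments from sterile donor tumors. A single ip dose was given on day 1 or 2 after implant, in water or saline vehicle. Cures were scored in animals observed for at least 80 days after treatment. Drug-toxicity controls were matched non-tumor-bearing mice monitored for body weight and deaths.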

Mus musculus [9] = test: Antitumor activity against mouse advanced Lewis lung carcinoma allografted in ip dosed BDF1 mouse assessed as complete regression of established tumor administered as single dose on day 6 or 7 post-tumor implantation; assay type: functional, organism-based; method in brief: as §1
[10] = Antitumor activity against mouse early Lewis lung carcinoma allografted in BDF1 mouse assessed as increase in host life span at 210 mg/kg, ip administered as single dose on 1 or 2 days post-tumor implantation; assay type: functional; details: route intraperitoneal; method in brief: as §4
[11] = Antitumor activity against mouse advanced Lewis lung carcinoma allografted in BDF1 mouse assessed as increase in host life span at 15 mg/kg, ip administered as single dose on 7th day post-tumor implantation; assay type: functional; details: route intraperitoneal; method in brief: as §2
[12] = Antitumor activity against mouse advanced Lewis lung carcinoma allografted in ip dosed BDF1 mouse assessed as increase in host lifespan administered as single dose on day 6 or 7 post-tumor implantation; assay type: functional
Method in brief: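 Advanced Lewis lung model: about 40 mg fragments implanted sc by trocar into BDF1 mice, and mice with tumors of about 400 mg (day 6-7) selected. Tumor weight from calipers, w = ab²/2. Agent given as one ip dose in distilled water or physiological saline. Nontumor-bearing mice received matching doses as toxicity controls.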

[13] = Antitumor activity against mouse early Lewis lung carcinoma allografted in BDF1 mouse assessed as increase in host life span at 17 mg/kg, ip administered as single dose on 1 or 2 days post-tumor implantation; assay type: functional; details: route intraperitoneal; method in brief: as §4
[14] = Antitumor activity against mouse early Lewis lung carcinoma allografted in BDF1 mouse assessed as time delay in tumor growth at 11 mg/kg, ip administered as single dose on 1 or 2 days post-tumor implantation; assay type: functional; details: route intraperitoneal
Method in brief: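 Sc trocar implants of about 40 mg Lewis lung fragments in BDF1 mice. A single ip injection was given on day 1 or 2, in water or physiological saline, at ≤0.5 ml. Tumor size came from caliper length and width as w = ab²/2, measured at least twice weekly. Growth delay is the extra days taken to reach 1 g, compared with untreated controls.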

[15] = Antitumor activity against mouse early Lewis lung carcinoma allografted in BDF1 mouse assessed as time delay in tumor growth at 17 mg/kg, ip administered as single dose on 1 or 2 days post-tumor implantation; assay type: functional; details: route intraperitoneal; method in brief: as §3
[16] = Antitumor activity against mouse early Lewis lung carcinoma allografted in BDF1 mouse assessed as increase in host life span at 11 mg/kg, ip administered as single dose on 1 or 2 days post-tumor implantation; assay type: functional; details: route intraperitoneal
Method in brief: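 Early disease: BDF1 mice carrying sc trocar implants of about 40 mg Lewis lung fragments. One ip dose given on day 1 or 2 after implant, in distilled water or saline, at ≤0.5 ml. Endpoints were % increase in life-span of dying animals and delay in days for the primary tumor to reach 1 g. Untreated controls served as reference.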

Mus musculus [17] = test: Antitumor activity against mouse advanced Lewis lung carcinoma allografted in BDF1 mouse assessed as disease cure at 15 mg/kg, ip administered as single dose on 7th day post-tumor implantation measured for 80 days post-drug treatment; assay type: functional, organism-based; set-up: dose 15 mg/kg; method in brief: as §1
[18] = Antitumor activity against mouse early Lewis lung carcinoma allografted in BDF1 mouse assessed as time delay in tumor growth at 21 mg/kg, ip administered as single dose on 1 or 2 days post-tumor implantation; assay type: functional; details: route intraperitoneal; method in brief: as §3
[19] = Antitumor activity against mouse advanced Lewis lung carcinoma allografted in BDF1 mouse assessed as increase in host life span at 33 mg/kg, ip administered as single dose on 7th day post-tumor implantation; assay type: functional; details: route intraperitoneal; method in brief: as §2
[20] = Antitumor activity against mouse early Lewis lung carcinoma allografted in BDF1 mouse assessed as time delay in tumor growth at 32 mg/kg, ip administered as single dose on 1 or 2 days post-tumor implantation; assay type: functional; details: route intraperitoneal; method in brief: as §3
Mus musculus [21] = test: Antitumor activity against mouse advanced Lewis lung carcinoma allografted in BDF1 mouse assessed as disease cure at 33 mg/kg, ip administered as single dose on 7th day post-tumor implantation measured for 80 days post-drug treatment; assay type: functional, organism-based; set-up: dose 33 mg/kg; method in brief: as §1
[22] = Antitumor activity against mouse early Lewis lung carcinoma allografted in BDF1 mouse assessed as increase in host life span at 21 mg/kg, ip administered as single dose on 1 or 2 days post-tumor implantation; assay type: functional; details: route intraperitoneal; method in brief: as §4
[23] = Antitumor activity against mouse early Lewis lung carcinoma allografted in BDF1 mouse assessed as increase in host life span at 32 mg/kg, ip administered as single dose on 1 or 2 days post-tumor implantation; assay type: functional; details: route intraperitoneal; method in brief: as §4
[24] = Antitumor activity against mouse advanced Lewis lung carcinoma allografted in BDF1 mouse assessed as increase in host life span at 36 mg/kg, ip administered as single dose on 7th day post-tumor implantation; assay type: functional; details: route intraperitoneal; method in brief: as §2
[25] = Antitumor activity against mouse early Lewis lung carcinoma allografted in BDF1 mouse assessed as increase in host life span at 36 mg/kg, ip administered as single dose on 1 or 2 days post-tumor implantation; assay type: functional; details: route intraperitoneal; method in brief: as §4
[26] = Antitumor activity against mouse early Lewis lung carcinoma allografted in BDF1 mouse assessed as time delay in tumor growth at 36 mg/kg, ip administered as single dose on 1 or 2 days post-tumor implantation; assay type: functional; details: route intraperitoneal; method in brief: as §3
[27] = Antitumor activity against mouse early Lewis lung carcinoma allografted in BDF1 mouse assessed as increase in host life span at 24 mg/kg, ip administered as single dose on 1 or 2 days post-tumor implantation; assay type: functional; details: route intraperitoneal; method in brief: as §4
[28] = Antitumor activity against mouse early Lewis lung carcinoma allografted in BDF1 mouse assessed as time delay in tumor growth at 24 mg/kg, ip administered as single dose on 1 or 2 days post-tumor implantation; assay type: functional; details: route intraperitoneal; method in brief: as §3

CC(C)(C)[C@H]1CC[C@H](NC(=O)N(CCCl)N=O)CC1
Activity (Mus musculus [1]): inactive | Ratio [2]: 0.6 | ILS at 316 mg/kg [3]: 41% | Time [4]: 22 days | ILS at 315 mg/kg [5]: 19% | Time [6]: 4.1 days | Activity (Mus musculus [7]): inactive | Activity [8]: 10% | inhibition (Mus musculus [9]): Active | ILS at 210 mg/kg [10]: 24%

O=NN(CCCl)C(=O)NC1CCC(=O)NC1=O (stereo not given)
ILS at 15 mg/kg [11]: 49% | ILS [12]: >25% | ILS at 17 mg/kg [13]: 28% | Ratio [2]: 0.4 | Time [14]: 1.4 days | Activity (Mus musculus [7]): inactive | Activity [8]: 10% | inhibition (Mus musculus [9]): Active | Time [15]: 3.8 days | ILS at 11 mg/kg [16]: 32% | Activity (Mus musculus [17]): inactive

O=NN(CCF)C(=O)NC1CCS(=O)(=O)CC1
Time [18]: 8.3 days | ILS at 33 mg/kg [19]: 0% | ILS [12]: >25% | Ratio [2]: 0.3 | Time [20]: 15 days | Activity (Mus musculus [21]): inactive | Activity (Mus musculus [7]): inactive | Activity [8]: 10% | inhibition (Mus musculus [9]): inactive | ILS at 21 mg/kg [22]: 18% | ILS at 32 mg/kg [23]: 0%

C[C@H]1CC[C@H](NC(=O)N(CCCl)N=O)CC1
ILS at 36 mg/kg [24]: 46% | ILS at 36 mg/kg [25]: 44% | Time [26]: 14 days | Ratio [2]: 0.4 | ILS at 24 mg/kg [27]: 37% | Time [28]: 6.5 days | Activity (Mus musculus [7]): Active | Activity [8]: >50%
